A short description of one data set: in vitro. Format: cell-based. The settings on record: African green monkey.
For another data set, the target named is T1, PEDV 3CL protease (nsp5) (Porcine epidemic diarrhea virus, UniProt P0C6Y4).
T1 sequence (P0C6Y4 2998-3299 limits assumed): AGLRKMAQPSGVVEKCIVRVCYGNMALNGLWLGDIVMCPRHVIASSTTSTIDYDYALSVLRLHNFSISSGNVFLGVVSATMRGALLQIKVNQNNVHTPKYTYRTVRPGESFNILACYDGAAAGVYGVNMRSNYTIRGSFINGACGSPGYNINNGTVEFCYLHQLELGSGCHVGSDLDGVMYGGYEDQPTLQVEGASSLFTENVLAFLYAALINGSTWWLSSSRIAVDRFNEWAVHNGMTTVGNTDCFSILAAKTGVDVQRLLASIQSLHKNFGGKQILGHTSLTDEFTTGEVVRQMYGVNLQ
Briefly: FRET assay of PEDV 3CL protease. Format: biochemical. An outline of the steps:
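The assay used purified PEDV nsp5 (3CL protease) at 0.25 μM final and substrate Dabcyl-YNSTLQ↓AGLRKM-E-Edans at 10 μM. Test compound (6.25–500 μM) was preincubated with enzyme for 20 min at 37 °C, then incubated with substrate for 60 min at 37 °C. Fluorescence was read at ex 340/em 485, minus a no-protease background. Inhibition % came from the 60–0 min RFU change against control, and IC50 from nonlinear regression of triplicate runs.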

In a further data set the target is T2, EAV 3CLSP (nsp4) (Equine arteritis virus, UniProt P19811).
T2 sequence (P19811 1065-1268 limits assumed): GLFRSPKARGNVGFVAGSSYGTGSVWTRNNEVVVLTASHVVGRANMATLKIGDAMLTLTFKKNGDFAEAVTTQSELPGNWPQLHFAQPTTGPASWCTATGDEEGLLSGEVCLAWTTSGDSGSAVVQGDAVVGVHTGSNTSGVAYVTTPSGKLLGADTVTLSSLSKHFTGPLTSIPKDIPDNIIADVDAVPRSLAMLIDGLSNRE
Kind of data set: FRET assay of EAV 3CLSP. The settings on record: 1 μM substrate, 12.5-500 μM compound. Format: biochemical.

Another data set in a line: Cell viability assay. The class given is cell-based. The settings on record: African green monkey, Vero cells. An outline of the steps:
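Confluent Vero cells in DMEM with 10% FBS at 37 °C, 5% CO2 were exposed to test compound at 50–500 μM for 72 h, with 0.1% DMSO as control. Viability was read by CellTiter-Glo luminescence. CC50 was fitted in GraphPad Prism from triplicate experiments (±SD).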

Data set [1] has as its system PRRSV (HP-PRRSV WUH3 strain). Briefly: TCID50 assay for PRRSV replication in MARC-145 cells. The class given is cell-based, porcine reproductive and respiratory syndrome virus. The settings on record: for Inhibition of PRRSV infection: 100 μM.
The subject of the next data set is PEDV (FJZZ strain). Kind of data set: TCID50 assay for PEDV replication in Vero cells. Format: cell-based, porcine epidemic diarrhea virus.
Another data set has as its target T3, PRRSV 3CLSP (nsp4) (Porcine reproductive and respiratory syndrome virus, UniProt A1E8J1).
T3 sequence (A1E8J1 1780-1983): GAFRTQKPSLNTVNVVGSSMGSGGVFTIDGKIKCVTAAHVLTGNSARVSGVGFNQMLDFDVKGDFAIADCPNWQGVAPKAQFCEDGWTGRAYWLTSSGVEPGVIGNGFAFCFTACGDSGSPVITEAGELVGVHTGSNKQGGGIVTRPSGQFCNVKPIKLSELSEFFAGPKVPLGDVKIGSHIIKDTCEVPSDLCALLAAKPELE
Kind of data set: FRET assay of PRRSV 3CLSP. The class given is biochemical.

The test system of data set [2] is PEDV nucleocapsid (N) protein. Briefly: Western blot of PEDV nucleocapsid. Format: cell-based, porcine epidemic diarrhea virus. The settings on record: Vero cells. (A western blot detects proteins with antibodies after separation by electrophoresis.)
Data set [3] deals with PRRSV nucleocapsid (N) protein. Kind of data set: Western blot of PRRSV nucleocapsid. Format: cell-based, porcine reproductive and respiratory syndrome virus. The settings on record: MARC-145 cells; for PRRSV N protein detection (western blot): 100 μM; for PRRSV N protein level (western blot), dose response: 6.25–200 μM, 36 h.

What is called CC50 is the concentration at which the toxic effect on the cells reaches its halfway point. In general, IC50 refers to the concentration at which inhibition is half-maximal. The term viability denotes a read-out of living cells in per cent, often relative to untreated cells.

On to `Cc1cccc(C)c1C(=O)c1ccc(O)cc1O` [Compound 3, (2,4-dihydroxyphenyl)(2,6-dimethylphenyl)methanone], for which, in the data set “in vitro”, the CC50 was 483 µM. The same compound registered an IC50 against PEDV 3CL protease (nsp5) of 23.4 µM. Further, the “Protease activity of EAV 3CLSP” value at EAV 3CLSP (nsp4) was “inhibited”. The compound also had a CC50 at 72 h in “Cell viability assay” of more than 500 µM. Also, in data set [1], the “Inhibition of PRRSV infection” value is recorded as “strongly inhibited PRRSV infection”. Moreover, the “PRRSV-3CLpro SI values (selectivity index)” value in data set [1] (PRRSV) is reported as approximately 8.5. Besides, in the data set on PEDV (FJZZ strain), the “PEDV-3CLpro SI values (selectivity index)” value was approximately 9.02. In addition, the IC50 against PRRSV 3CLSP (nsp4) was 116 µM. In [2], the “PEDV N protein level (western blot), dose response” value was “decreased”. In addition, in data set [3], the “PRRSV N protein detection (western blot)” value is listed as “no viral N protein was detectable” and the “PRRSV N protein level (western blot), dose response” value (“PRRSV N protein level” for short) is “decreased”.

In “in vitro”, `CC1CCN(c2ncnc3ccccc23)CC1` [Compound 5, 4-(4-methylpiperidin-1-yl)quinazoline] registered a CC50 of more than 500 µM and a viability at 72 h, 500 µM of more than 60%. Besides, the IC50 against PRRSV 3CLSP (nsp4) is 173 µM. Besides, in [3], the “PRRSV N protein level” value was “decreased”.

For the compound `Cc1ccncc1` [Compound 4, 4-methylpyridine], the IC50 is more than 500 µM at PEDV 3CL protease (nsp5) and 148 µM on PRRSV 3CLSP (nsp4). Further, in [3], the “Suppression of PRRSV replication (western blot)” value is “did not substantially suppress PRRSV replication”.

`Cc1ccc(C(=O)c2ccc(O)cc2O)cc1` [Compound 2, (2,4-dihydroxyphenyl) (4-methylphenyl)methanone] returned a CC50 in the data set “in vitro” of 480 µM. Besides, the results for the IC50 at PEDV 3CL protease (nsp5) and against PRRSV 3CLSP (nsp4) were 37.8 µM and 144 µM, respectively. In “Cell viability assay”, this compound displayed a CC50 at 72 h of more than 500 µM. Also, in data set [1], the “Inhibition of PRRSV infection” value is given as “strongly inhibited PRRSV infection”. Besides, the “PEDV N protein level (western blot), dose response” value in data set [2] was “decreased”. Moreover, the “PRRSV N protein detection (western blot)” value in data set [3] is “no viral N protein was detectable”. In [3], the “PRRSV N protein level” value is reported as “decreased”.
